ChEMBL document CHEMBL5352450, “Synthesis and structure-activity relationship studies of original cyclic diadenosine derivatives as nanomolar inhibitors of NAD kinase from pathogenic bacteria” (Eur J Med Chem, 2023)
The source made the active and inactive calls. No cut-off for these calls is given here.

How the values were obtained:
NAD kinase 1 = target: T1, NAD kinase 1 (Listeria monocytogenes serotype 4b (strain F2365), UniProt Q721J8); assay: Inhibition of Listeria monocytogenes NADK1 expressed in Escherichia coli assessed as inhibition constant measured every 32 secs for 32 mins by absorbance based analysis
T1 sequence (Q721J8 whole entry): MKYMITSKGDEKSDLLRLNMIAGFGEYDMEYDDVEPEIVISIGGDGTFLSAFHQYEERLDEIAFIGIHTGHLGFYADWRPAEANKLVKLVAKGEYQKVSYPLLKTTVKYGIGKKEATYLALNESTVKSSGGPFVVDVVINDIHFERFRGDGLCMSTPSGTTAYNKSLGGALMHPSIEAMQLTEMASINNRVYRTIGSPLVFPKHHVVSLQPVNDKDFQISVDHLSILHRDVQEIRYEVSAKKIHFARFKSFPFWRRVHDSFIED

Staphylococcus aureus [1] = assay: Antibacterial activity against Staphylococcus aureus assessed as bacterial growth inhibition in presence of polymyxin B by microplate reader assay; type: functional, organism-based
How it was run: (§1)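 Same diluted-culture BHI set-up (S. aureus Xen36 in 25% PBS/10% DMSO; L. monocytogenes EGDe in 25% PBS/1% DMSO) with each compound plus polymyxin B at 20, 40, 60 or 80 µg/mL. Incubated shaking at 200 rpm, 37°C; growth monitored by microplate reader.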

Listeria monocytogenes [2] = assay: Antibacterial activity against Listeria monocytogenes assessed as bacterial growth inhibition in presence of polymyxin B by microplate reader assay; type: functional, organism-based
How it was run: as §1

Staphylococcus aureus [3] = assay: Antibacterial activity against Staphylococcus aureus assessed as reduction in bacterial growth at 0.01 ug/ml incubated for 6 hrs by microplate reader assay; type: functional, organism-based; details: dose 0.01 µg/ml
How it was run: (§2)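 Overnight 37°C BHI cultures (S. aureus Xen36; L. monocytogenes EGDe) diluted 1:100 into BHI with compound at 0.01 µg/mL in 25% PBS/10% DMSO (S. aureus) or 25% PBS/1% DMSO (Listeria). Controls: vehicle and 10 µg/mL levofloxacin. Shaken at 200 rpm, 37°C, 6 h; growth read on plate reader as percent growth; n=6 biological replicates, one-way ANOVA.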

Listeria monocytogenes [4] = assay: Antibacterial activity against Listeria monocytogenes assessed as reduction in bacterial growth at 0.01 ug/ml incubated for 6 hrs by microplate reader assay; type: functional, organism-based; details: dose 0.01 µg/ml
How it was run: as §2

Structure (SMILES)	Ki (NAD kinase 1)	Activity (Staphylococcus aureus [1])	Activity (Listeria monocytogenes [2])	Activity (Staphylococcus aureus [3])	Activity (Listeria monocytogenes [4])
Nc1ncnc2c1ncn2[C@@H]1O[C@H](CN2CC#Cc3nc4c(N)ncnc4n3[C@@H]3O[C@H](CNC(=O)CCNC(=O)C2)[C@@H](O)[C@H]3O)[C@@H](O)[C@H]1O	0.504 µM	Active	inactive	inactive	inactive
Nc1ncnc2c1ncn2[C@@H]1O[C@H](CN2CC#Cc3nc4c(N)ncnc4n3[C@@H]3O[C@H](CNC(=O)NCCNC(=O)C2)[C@@H](O)[C@H]3O)[C@@H](O)[C@H]1O	7.6 µM	Active	inactive	inactive	inactive
Nc1ncnc2c1ncn2[C@@H]1O[C@H](COCC#Cc2nc3c(N)ncnc3n2[C@@H]2O[C@H](CO)[C@@H](O)[C@H]2O)[C@@H](O)[C@H]1O	–	–	–	–	inactive
C[C@H]1COc2c(N3CCN(C)CC3)c(F)cc3c(=O)c(C(=O)O)cn1c23	–	–	–	–	inactive
NCCS(=O)(=O)NC[C@H]1O[C@@H](n2c(C#CCOC[C@H]3O[C@@H](n4cnc5c(N)ncnc54)[C@H](O)[C@@H]3O)nc3c(N)ncnc32)[C@H](O)[C@@H]1O	5.5 µM	–	–	–	–
Nc1ncnc2c1ncn2[C@@H]1O[C@H](CN2CC#Cc3nc4c(N)ncnc4n3[C@@H]3O[C@H](CNS(=O)(=O)CCNC(=O)C2)[C@@H](O)[C@H]3O)[C@@H](O)[C@H]1O	0.054 µM	Active	inactive	inactive	inactive
Nc1ncnc2c1ncn2[C@@H]1O[C@H](CN2CC#Cc3nc4c(N)ncnc4n3[C@@H]3O[C@H](CNC(=O)NCCCNC(=O)C2)[C@@H](O)[C@H]3O)[C@@H](O)[C@H]1O	0.177 µM	Active	inactive	inactive	inactive
Nc1ncnc2c1ncn2[C@@H]1O[C@H](CN2CC#Cc3nc4c(N)ncnc4n3[C@@H]3O[C@H](CNC(=O)CC(=O)NCC2)[C@@H](O)[C@H]3O)[C@@H](O)[C@H]1O	6.8 µM	Active	inactive	inactive	inactive
Nc1ncnc2c1ncn2[C@@H]1O[C@H](CN2CC#Cc3nc4c(N)ncnc4n3[C@@H]3O[C@H](CNC(=O)CNC(=O)C2)[C@@H](O)[C@H]3O)[C@@H](O)[C@H]1O	15 µM	Active	inactive	inactive	inactive

The next lines start with results.

Ki (NAD kinase 1)	Structure (SMILES)	Activity (Staphylococcus aureus [1])	Activity (Listeria monocytogenes [2])	Activity (Staphylococcus aureus [3])	Activity (Listeria monocytogenes [4])
91 µM	NCCS(=O)(=O)NC[C@H]1O[C@@H](n2c(C#CCN(CC(=O)O)C[C@H]3O[C@@H](n4cnc5c(N)ncnc54)[C@H](O)[C@@H]3O)nc3c(N)ncnc32)[C@H](O)[C@@H]1O	–	–	–	–
18 µM	NCCNC(=O)NC[C@H]1O[C@@H](n2c(C#CCN(CC(=O)O)C[C@H]3O[C@@H](n4cnc5c(N)ncnc54)[C@H](O)[C@@H]3O)nc3c(N)ncnc32)[C@H](O)[C@@H]1O	–	–	–	–
53 µM	NCCN(CC#Cc1nc2c(N)ncnc2n1[C@@H]1O[C@H](CNC(=O)CC(=O)O)[C@@H](O)[C@H]1O)C[C@H]1O[C@@H](n2cnc3c(N)ncnc32)[C@H](O)[C@@H]1O	–	–	–	–
16 µM	NCCCNC(=O)NC[C@H]1O[C@@H](n2c(C#CCN(CC(=O)O)C[C@H]3O[C@@H](n4cnc5c(N)ncnc54)[C@H](O)[C@@H]3O)nc3c(N)ncnc32)[C@H](O)[C@@H]1O	–	–	–	–
19 µM	NCCC(=O)NC[C@H]1O[C@@H](n2c(C#CCN(CC(=O)O)C[C@H]3O[C@@H](n4cnc5c(N)ncnc54)[C@H](O)[C@@H]3O)nc3c(N)ncnc32)[C@H](O)[C@@H]1O	–	–	–	–
104 µM	NCC(=O)NC[C@H]1O[C@@H](n2c(C#CCN(CC(=O)O)C[C@H]3O[C@@H](n4cnc5c(N)ncnc54)[C@H](O)[C@@H]3O)nc3c(N)ncnc32)[C@H](O)[C@@H]1O	–	–	–	–
